Results published in the M2OR odorant receptor database.

How the values were obtained:
Conditions in all cases: stereoisomer not certain
OR1N1 (Homo sapiens) = target: T1, OR1N1 (Homo sapiens) (UniProt Q8NGS0)
T1 sequence (whole entry): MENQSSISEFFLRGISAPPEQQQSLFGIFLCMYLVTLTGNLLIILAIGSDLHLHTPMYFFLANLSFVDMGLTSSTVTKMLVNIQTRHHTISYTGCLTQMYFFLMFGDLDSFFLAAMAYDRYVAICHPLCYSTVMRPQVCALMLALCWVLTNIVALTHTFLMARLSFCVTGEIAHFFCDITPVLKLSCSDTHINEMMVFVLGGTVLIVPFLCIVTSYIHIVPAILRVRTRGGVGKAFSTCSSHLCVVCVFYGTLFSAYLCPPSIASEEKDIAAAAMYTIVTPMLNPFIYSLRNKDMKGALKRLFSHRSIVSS
In short: (§1)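 Each entry records the cell line, G-protein, co-transfected protein and tags used. Methods varied with the source, often transient luciferase assays in mammalian cell lines. A receptor–molecule pair is called responsive (active) if the original authors judged its signal statistically different from baseline and non-responsive (inactive) otherwise.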

OR1N2 = test system: OR1N2
In short: as §1

OR1P1 (Homo sapiens) = OR1P1 (Homo sapiens) (UniProt Q8NH06)
In short: as §1

OR1Q1 (Homo sapiens) = OR1Q1 (Homo sapiens) (UniProt Q15612)
In short: as §1

OR1S1 (Homo sapiens) = OR1S1 (Homo sapiens) (UniProt Q8NH92)
In short: as §1

OR1S2 (Homo sapiens) = OR1S2 (Homo sapiens) (UniProt Q8NGQ3)
In short: as §1

OR2A1 (Homo sapiens) = target: T2, OR2A1 (Homo sapiens) (UniProt Q8NGT9)
T2 sequence (whole entry): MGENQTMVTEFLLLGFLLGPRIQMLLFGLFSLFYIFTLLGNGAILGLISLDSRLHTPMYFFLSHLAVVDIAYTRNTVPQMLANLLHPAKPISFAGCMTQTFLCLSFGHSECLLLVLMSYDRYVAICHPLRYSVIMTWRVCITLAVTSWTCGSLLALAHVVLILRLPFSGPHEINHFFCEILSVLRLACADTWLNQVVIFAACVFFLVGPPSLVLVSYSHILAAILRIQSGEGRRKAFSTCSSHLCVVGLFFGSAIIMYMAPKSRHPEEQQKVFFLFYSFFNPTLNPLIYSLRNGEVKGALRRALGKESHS
In short: as §1

OR2A12 (Homo sapiens) = OR2A12 (Homo sapiens) (UniProt Q8NGT7)
In short: as §1

OR2A14 (Homo sapiens) = OR2A14 (Homo sapiens) (UniProt Q96R47)
In short: as §1

OR2A2 (Homo sapiens) = OR2A2 (Homo sapiens) (UniProt Q6IF42)
In short: as §1

OR2A25 (Homo sapiens) = OR2A25 (Homo sapiens) (UniProt A4D2G3)
In short: as §1

OR2A4 (Homo sapiens) = OR2A4 (Homo sapiens) (UniProt O95047)
In short: as §1

OR2A5 (Homo sapiens) = OR2A5 (Homo sapiens) (UniProt Q96R48)
In short: as §1

OR1N2 W37R = test system: OR1N2 W37R
In short: as §1

OR1Q1 = test system: OR1Q1
In short: as §1

OR1S2 E17G = test system: OR1S2 E17G
In short: as §1

OR1S2 V225T G240R = test system: OR1S2 V225T G240R
In short: as §1

OR2A1 S168C = test system: OR2A1 S168C
In short: as §1

OR2A1 T73A R74C S168C = test system: OR2A1 T73A R74C S168C
In short: as §1

OR2A2 = test system: OR2A2
In short: as §1

Measured: odorant receptor agonist call

Sequence of OR2A25 (Homo sapiens) (A4D2G3 whole entry): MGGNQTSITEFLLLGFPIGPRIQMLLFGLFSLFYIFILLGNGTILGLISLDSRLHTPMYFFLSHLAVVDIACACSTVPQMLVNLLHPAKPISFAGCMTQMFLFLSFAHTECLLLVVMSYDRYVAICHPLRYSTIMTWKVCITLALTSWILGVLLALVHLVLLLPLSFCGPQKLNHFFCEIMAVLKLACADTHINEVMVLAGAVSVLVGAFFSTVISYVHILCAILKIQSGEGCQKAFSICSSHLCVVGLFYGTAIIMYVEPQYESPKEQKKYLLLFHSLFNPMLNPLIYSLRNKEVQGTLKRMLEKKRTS
Sequence of OR1Q1 (Homo sapiens) (Q15612 whole entry): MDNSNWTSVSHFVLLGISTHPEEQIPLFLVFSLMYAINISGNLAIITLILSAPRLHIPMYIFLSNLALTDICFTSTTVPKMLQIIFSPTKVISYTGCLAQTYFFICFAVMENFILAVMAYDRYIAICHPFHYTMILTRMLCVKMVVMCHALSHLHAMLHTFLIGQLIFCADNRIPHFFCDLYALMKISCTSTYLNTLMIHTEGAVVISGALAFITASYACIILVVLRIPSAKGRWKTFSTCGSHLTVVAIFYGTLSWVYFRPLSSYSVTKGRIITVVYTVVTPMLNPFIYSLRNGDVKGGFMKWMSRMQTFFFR
Sequence of OR1N2 (as listed by the source): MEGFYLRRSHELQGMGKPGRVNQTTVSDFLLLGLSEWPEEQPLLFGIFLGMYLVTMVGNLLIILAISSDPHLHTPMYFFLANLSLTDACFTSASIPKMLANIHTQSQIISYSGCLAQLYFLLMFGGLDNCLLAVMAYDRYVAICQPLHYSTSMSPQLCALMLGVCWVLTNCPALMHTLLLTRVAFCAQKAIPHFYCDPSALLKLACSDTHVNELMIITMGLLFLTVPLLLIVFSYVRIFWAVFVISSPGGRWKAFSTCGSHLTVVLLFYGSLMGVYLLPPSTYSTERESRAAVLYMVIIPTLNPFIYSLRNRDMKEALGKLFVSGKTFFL
Sequence of OR2A14 (Homo sapiens) (Q96R47 whole entry): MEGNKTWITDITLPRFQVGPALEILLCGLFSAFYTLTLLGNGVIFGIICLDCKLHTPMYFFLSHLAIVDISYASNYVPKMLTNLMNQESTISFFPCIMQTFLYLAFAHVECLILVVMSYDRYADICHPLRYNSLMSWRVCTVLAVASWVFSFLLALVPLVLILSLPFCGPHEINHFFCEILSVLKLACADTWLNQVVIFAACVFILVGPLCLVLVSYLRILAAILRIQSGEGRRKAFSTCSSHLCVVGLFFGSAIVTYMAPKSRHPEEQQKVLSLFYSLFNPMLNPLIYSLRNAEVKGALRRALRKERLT
Sequence of OR1S1 (Homo sapiens) (Q8NH92 whole entry): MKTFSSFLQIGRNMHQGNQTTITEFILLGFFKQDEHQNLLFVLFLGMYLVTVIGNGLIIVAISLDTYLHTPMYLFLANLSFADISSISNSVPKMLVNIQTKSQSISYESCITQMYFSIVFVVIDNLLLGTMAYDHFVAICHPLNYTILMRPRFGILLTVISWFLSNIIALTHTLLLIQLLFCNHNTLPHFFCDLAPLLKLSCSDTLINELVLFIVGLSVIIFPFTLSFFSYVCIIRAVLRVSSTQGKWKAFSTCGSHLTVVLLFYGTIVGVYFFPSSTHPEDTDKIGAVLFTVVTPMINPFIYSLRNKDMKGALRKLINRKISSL
Sequence of OR2A5 (Homo sapiens) (Q96R48 whole entry): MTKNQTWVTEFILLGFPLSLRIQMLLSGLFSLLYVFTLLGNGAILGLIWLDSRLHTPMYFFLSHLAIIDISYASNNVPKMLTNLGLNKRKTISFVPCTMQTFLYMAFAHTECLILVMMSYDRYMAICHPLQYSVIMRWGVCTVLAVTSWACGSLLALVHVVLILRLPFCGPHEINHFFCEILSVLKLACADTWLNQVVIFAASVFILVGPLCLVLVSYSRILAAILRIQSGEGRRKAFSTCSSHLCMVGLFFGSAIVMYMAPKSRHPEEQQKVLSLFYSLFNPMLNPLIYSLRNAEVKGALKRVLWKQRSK
Sequence of OR1S2 (Homo sapiens) (Q8NGQ3 whole entry): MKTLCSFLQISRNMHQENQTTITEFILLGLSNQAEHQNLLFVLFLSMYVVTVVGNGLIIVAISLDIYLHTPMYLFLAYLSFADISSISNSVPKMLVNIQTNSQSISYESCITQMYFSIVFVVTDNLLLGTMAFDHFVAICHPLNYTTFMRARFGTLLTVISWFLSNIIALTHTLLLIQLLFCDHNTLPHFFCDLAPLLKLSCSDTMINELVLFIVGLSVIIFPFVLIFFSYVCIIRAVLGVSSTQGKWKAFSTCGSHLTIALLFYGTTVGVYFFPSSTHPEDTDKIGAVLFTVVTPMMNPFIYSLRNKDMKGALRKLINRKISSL
Sequence of OR2A2 (Homo sapiens) (Q6IF42 whole entry): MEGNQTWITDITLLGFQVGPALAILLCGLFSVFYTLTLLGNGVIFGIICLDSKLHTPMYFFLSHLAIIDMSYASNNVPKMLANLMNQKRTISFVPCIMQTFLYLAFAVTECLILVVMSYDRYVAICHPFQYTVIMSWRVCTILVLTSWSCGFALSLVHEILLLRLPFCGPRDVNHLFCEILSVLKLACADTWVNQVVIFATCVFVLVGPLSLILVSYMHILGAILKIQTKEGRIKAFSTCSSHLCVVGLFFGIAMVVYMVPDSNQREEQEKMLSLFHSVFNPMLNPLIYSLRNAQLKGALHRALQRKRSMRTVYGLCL
Sequence of OR2A12 (Homo sapiens) (Q8NGT7 whole entry): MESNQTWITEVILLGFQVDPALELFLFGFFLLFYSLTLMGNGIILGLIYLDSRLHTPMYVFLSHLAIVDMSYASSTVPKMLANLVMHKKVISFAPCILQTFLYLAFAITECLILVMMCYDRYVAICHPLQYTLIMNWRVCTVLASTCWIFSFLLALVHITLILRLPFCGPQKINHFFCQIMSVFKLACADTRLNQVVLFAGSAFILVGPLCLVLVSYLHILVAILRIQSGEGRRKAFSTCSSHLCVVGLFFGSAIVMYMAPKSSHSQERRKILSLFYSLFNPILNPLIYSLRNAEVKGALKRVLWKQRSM
Sequence of OR2A4 (Homo sapiens) (O95047 whole entry): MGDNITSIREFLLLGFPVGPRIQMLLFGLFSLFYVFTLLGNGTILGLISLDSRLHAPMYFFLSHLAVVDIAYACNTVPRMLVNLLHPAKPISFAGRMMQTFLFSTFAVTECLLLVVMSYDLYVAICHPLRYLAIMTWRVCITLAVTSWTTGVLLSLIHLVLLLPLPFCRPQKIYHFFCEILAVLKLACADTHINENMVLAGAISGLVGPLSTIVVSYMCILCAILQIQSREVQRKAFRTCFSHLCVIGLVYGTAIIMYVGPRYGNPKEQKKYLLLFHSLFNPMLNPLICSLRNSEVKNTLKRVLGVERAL
Sequence of OR1N2 W37R (as listed by the source, stated change not applied): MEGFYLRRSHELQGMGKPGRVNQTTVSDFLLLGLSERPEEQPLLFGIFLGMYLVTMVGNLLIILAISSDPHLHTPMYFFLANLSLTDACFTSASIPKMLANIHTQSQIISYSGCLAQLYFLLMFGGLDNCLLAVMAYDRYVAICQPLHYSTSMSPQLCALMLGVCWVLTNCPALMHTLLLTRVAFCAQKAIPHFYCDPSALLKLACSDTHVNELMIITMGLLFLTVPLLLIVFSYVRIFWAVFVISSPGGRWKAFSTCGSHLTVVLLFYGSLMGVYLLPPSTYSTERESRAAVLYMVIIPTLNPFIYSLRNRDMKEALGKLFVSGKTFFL
Sequence of OR2A1 S168C (as listed by the source, stated change not applied): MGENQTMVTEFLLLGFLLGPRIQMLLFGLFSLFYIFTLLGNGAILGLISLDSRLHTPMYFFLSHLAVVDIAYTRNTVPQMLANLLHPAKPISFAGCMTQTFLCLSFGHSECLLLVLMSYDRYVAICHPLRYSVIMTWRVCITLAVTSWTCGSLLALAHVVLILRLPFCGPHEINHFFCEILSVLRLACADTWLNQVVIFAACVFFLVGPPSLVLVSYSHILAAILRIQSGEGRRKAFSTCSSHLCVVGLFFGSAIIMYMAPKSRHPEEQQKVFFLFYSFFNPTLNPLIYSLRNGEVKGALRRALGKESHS
Sequence of OR2A2 (as listed by the source): as the sequence (Q6IF42 whole entry) above, with F280L counted along it
Sequence of OR1P1 (Homo sapiens) (Q8NH06 whole entry K185A): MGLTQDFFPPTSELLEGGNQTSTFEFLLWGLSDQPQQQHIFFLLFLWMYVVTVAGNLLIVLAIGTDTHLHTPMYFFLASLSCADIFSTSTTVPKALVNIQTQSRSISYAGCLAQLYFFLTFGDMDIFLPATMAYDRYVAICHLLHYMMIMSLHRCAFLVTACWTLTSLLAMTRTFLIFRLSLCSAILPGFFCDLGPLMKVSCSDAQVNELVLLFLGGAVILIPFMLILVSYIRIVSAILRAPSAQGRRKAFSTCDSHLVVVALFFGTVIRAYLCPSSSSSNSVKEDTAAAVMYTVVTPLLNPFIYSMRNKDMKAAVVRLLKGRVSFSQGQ
Sequence of OR1Q1 (as listed by the source): as the sequence (Q15612 whole entry) above, with Q24R, I163M counted along it
Sequence of OR1S2 E17G (as listed by the source, stated change not applied): as the sequence (Q8NGQ3 whole entry) above, with E17G counted along it

Cc1c([N+](=O)[O-])c(C)c([N+](=O)[O-])c(C(C)(C)C)c1[N+](=O)[O-]
inactive: OR1N1 (Homo sapiens) | OR1N2 | OR1P1 (Homo sapiens) | OR1Q1 (Homo sapiens) | OR1S1 (Homo sapiens) | OR1S2 (Homo sapiens) | OR2A1 (Homo sapiens) | OR2A12 (Homo sapiens) | OR2A14 (Homo sapiens) | OR2A2 (Homo sapiens) | OR2A25 (Homo sapiens) | OR2A4 (Homo sapiens) | OR2A5 (Homo sapiens)

COc1ccc(C=O)cc1
inactive: OR2A1 (Homo sapiens)

Cc1cccc(C)c1
inactive: OR2A1 (Homo sapiens)

c1ccncc1
inactive: OR1N1 (Homo sapiens)

C=CCOC(=O)Cc1ccccc1
inactive: OR1N1 (Homo sapiens) | OR1N2 W37R | OR1N2 | OR1Q1 (Homo sapiens) | OR1Q1 | OR1S1 (Homo sapiens) | OR1S2 (Homo sapiens) | OR1S2 E17G | OR1S2 V225T G240R | OR2A1 (Homo sapiens) | OR2A1 S168C | OR2A1 T73A R74C S168C | OR2A12 (Homo sapiens) | OR2A14 (Homo sapiens) | OR2A2 (Homo sapiens) | OR2A25 (Homo sapiens) | OR2A2 | OR2A4 (Homo sapiens) | OR2A5 (Homo sapiens)
